Assay results of several laboratories.
Observed: cell growth or viability

NS(=O)(=O)c1ccc(-n2nc(C(=O)NN3C(=O)CCC3=O)cc2-c2ccccc2)cc1  IC50 (HT-29; fluorescence; 48 h): 31.4 µM
Nc1cccc2c1C(=O)N(C1CCC(=O)NC1=O)C2=O (centres unmarked)  IC50 (SU-DHL-4; CCK-8; 7 days): > 20 µM
CC(=O)O[C@H]1C(=O)[C@@]2(C)[C@H]([C@H](OC(=O)c3ccccc3)[C@]3(O)C[C@H](OC(=O)[C@H](O)[C@@H](NC(=O)c4ccccc4)c4ccccc4)C(C)=C1C3(C)C)[C@]1(OC(C)=O)CO[C@@H]1C[C@@H]2O  IC50 (LLC-PK1; MTT; 72 h): 1.31 µM
NS(=O)(=O)c1ccc(-n2nc(C(=O)NN=Cc3ccc(O)cc3)cc2-c2ccccc2)cc1  IC50 (HT-29; fluorescence; 48 h): 19.7 µM
O=c1c2cc(Cl)ccc2nc(-c2ccccc2)n1N=Cc1ccccc1  IC50 (LLC-PK1; MTT; 72 h): 303 µM
CN1CCC(NC2CCc3[nH]c4c(C(N)=O)ccc(-c5ccccc5Cl)c4c3C2)CC1 (centres unmarked)  IC50 (SU-DHL-4; 96 h): 0.0223 µM
O=c1c2cc(Cl)ccc2nc(-c2ccccc2)n1N=Cc1ccccc1O  IC50 (LLC-PK1; MTT; 72 h): 75.7 µM
O=C(NO)c1ccc(N2CCN(Cc3c[nH]c4ccccc34)CC2)cc1  IC50 (LLC-PK1; 48 h): 13.3 µM
O=c1c2cc(Cl)ccc2nc(-c2ccccc2)n1N=Cc1ccc(Br)cc1O  IC50 (LLC-PK1; MTT; 72 h): 34.8 µM
COc1cccc2c1C(=O)c1c(O)c3c(c(O)c1C2=O)C[C@@](O)(C(=O)CO)C[C@@H]3O[C@H]1C[C@H](N)[C@H](O)[C@H](C)O1  IC50 (LLC-PK1; 48 h): 2.34 µM
NS(=O)(=O)c1ccc(-n2nc(-c3nnc(CCl)o3)cc2-c2ccccc2)cc1  IC50 (HT-29; fluorescence; 48 h): 29.5 µM
O=c1c2cc(Cl)ccc2nc(-c2ccccc2)n1N=Cc1ccco1  IC50 (LLC-PK1; MTT; 72 h): 154 µM
CC(C)(C)c1cnc(CSc2cnc(NC(=O)C3CCN(C(=O)CCCCCCCN4Cc5cc6c(cc5C4)C(=O)N(C4CCC(=O)NC4=O)C6=O)CC3)s2)o1 (centres unmarked)  IC50 (SK-UT-1; MTT): 0.106 µM
CC(=NNC(=O)c1cc(-c2ccccc2)n(-c2ccc(S(N)(=O)=O)cc2)n1)c1ccc(Br)cc1  IC50 (HT-29; fluorescence; 48 h): 37.2 µM
O=C(NO)c1ccc(N2CCN(Cc3cnc4ccccc4c3)CC2)cc1  IC50 (LLC-PK1; 48 h): > 69.1 µM
COc1ccc(C=Nn2c(-c3ccccc3)nc3ccc(Cl)cc3c2=O)cc1OC  IC50 (LLC-PK1; MTT; 72 h): 462 µM
COc1ccc(C=NNC(=O)c2cc(-c3ccccc3)n(-c3ccc(S(N)(=O)=O)cc3)n2)cc1OC  IC50 (HT-29; fluorescence; 48 h): 25.8 µM
CC(=O)OC[C@H]1O[C@@H]([S-])[C@H](OC(C)=O)[C@@H](OC(C)=O)[C@@H]1OC(C)=O.CCP(CC)CC.[Au+]  IC50 (IMR-90; MTT; 48 h): 5.27 µM
COc1cc(C=NNC(=O)c2cc(-c3ccccc3)n(-c3ccc(S(N)(=O)=O)cc3)n2)cc(OC)c1OC  IC50 (HT-29; fluorescence; 48 h): 26.3 µM
CC(C)N=c1cc2n(-c3ccc(Cl)cc3)c3ccccc3nc-2cc1Nc1ccc(Cl)cc1  IC50 (Caco-2; MTT; 24 h): 23.3 µg/mL
